Measured values: article PMC3938282 (Journal of the American Chemical Society, 2013)

Tests used:
308 human kinases [1] = conditions: cited from earlier work; for share of all protein kinases targeted (same metric, more than 80% inhibition): 500 nM
Pkd1-WT [2] = biological target: T1, Pkd1-WT (Homo sapiens, UniProt Q15139); conditions: cited from earlier work
Kif5b-Ret-WT = Kif5b-Ret-WT (Homo sapiens, UniProt P07949+P33176); conditions: cited from earlier work
EphA4-WT = EphA4-WT (Homo sapiens, UniProt P54764); assay: EphA4 auto-phosphorylation in transfected HEK-293T cells; assay type: cell-based
Chain of EphA4-WT (P54764 20-986): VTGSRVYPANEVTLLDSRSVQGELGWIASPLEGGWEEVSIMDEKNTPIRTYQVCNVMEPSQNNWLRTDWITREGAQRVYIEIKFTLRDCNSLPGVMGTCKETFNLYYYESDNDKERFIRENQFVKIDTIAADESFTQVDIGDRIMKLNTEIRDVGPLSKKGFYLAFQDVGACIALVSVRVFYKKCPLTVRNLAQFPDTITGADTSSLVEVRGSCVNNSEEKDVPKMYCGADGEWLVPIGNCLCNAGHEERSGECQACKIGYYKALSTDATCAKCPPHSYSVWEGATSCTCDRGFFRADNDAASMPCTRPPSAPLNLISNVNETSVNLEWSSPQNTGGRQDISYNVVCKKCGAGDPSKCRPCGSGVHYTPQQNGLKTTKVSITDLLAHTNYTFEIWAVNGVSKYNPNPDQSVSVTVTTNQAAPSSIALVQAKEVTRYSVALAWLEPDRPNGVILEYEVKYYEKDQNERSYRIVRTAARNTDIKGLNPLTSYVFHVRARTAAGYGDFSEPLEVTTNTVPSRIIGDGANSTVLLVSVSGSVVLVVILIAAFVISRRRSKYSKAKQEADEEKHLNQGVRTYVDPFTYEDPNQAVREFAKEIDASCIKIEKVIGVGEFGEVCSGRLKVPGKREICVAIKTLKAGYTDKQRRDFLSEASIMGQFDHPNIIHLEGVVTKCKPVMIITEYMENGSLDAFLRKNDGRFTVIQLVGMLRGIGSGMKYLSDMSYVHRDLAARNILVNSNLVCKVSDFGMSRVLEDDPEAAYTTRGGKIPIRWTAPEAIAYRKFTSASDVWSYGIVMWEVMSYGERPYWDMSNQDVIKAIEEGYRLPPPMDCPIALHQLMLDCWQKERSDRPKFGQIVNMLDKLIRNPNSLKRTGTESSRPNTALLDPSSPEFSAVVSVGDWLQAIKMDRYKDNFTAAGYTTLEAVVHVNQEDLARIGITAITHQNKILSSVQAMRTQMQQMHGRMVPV

EphA4-AS1 = assay: as above; assay type: cell-based
v-Src-AS1 = assay: inhibition of tyrosine phosphorylation in stably transfected 3T3 cells; assay type: cell-based, mouse
Src-AS1 (Gly gatekeeper) = Src-AS1 (Gly gatekeeper) (Gallus gallus, UniProt P00523, T338G); assay: in vitro kinase inhibition, seven-point dose-response; assay type: biochemical
Ack = Ack (Homo sapiens, UniProt Q07912); assay: in vitro IC50 against PP-sensitive WT kinases; assay type: biochemical; conditions: read-out: IC50 Ack; mean ± SEM
Chain of Ack (Q07912 whole entry): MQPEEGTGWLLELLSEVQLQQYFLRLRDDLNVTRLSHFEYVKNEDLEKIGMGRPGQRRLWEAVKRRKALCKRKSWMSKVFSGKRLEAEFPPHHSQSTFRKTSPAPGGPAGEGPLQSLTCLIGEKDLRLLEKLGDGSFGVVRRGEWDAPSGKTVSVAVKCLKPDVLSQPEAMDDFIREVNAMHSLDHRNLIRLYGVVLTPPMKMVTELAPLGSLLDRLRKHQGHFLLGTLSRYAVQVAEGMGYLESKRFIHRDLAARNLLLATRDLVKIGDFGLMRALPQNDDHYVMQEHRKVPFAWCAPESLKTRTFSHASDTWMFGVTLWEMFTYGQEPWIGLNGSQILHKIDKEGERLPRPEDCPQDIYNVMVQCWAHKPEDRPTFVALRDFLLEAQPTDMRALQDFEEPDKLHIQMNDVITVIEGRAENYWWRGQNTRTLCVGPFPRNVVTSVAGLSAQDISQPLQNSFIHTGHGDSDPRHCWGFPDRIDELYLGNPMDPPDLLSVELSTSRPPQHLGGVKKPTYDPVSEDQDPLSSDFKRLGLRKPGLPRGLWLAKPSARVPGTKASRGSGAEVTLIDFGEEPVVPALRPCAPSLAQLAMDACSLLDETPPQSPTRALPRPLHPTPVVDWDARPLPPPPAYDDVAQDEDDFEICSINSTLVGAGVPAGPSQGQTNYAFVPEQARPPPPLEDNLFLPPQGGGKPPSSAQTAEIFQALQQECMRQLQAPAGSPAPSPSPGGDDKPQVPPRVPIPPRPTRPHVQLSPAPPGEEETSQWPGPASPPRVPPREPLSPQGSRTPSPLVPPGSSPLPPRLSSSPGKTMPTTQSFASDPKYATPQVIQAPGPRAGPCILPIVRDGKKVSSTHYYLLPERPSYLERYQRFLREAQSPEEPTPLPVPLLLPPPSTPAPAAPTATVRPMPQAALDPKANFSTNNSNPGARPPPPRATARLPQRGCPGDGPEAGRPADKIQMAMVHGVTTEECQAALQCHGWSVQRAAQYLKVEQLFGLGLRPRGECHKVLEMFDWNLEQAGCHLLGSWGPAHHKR
Method in brief: (§1)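 In vitro kinase inhibition. IC50 derived from a seven-point dose-response of test compound; values reported as mean with standard error of the mean.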

Ret = Ret (Homo sapiens, UniProt P07949); assay: in vitro IC50 against PP-sensitive WT kinases; assay type: biochemical; conditions: read-out: IC50 Ret; mean ± SEM
Method in brief: as §1

EphA1 = EphA1 (Homo sapiens, UniProt P21709); assay: in vitro IC50 against PP-sensitive WT kinases; assay type: biochemical; conditions: read-out: IC50 EphA1; mean ± SEM
Method in brief: as §1

308 human kinases [3] = assay: kinase panel inhibition profiling; assay type: biochemical; conditions: 1 µM
Method in brief: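 Single-point profiling of 308 human kinases: fraction of each kinase's activity inhibited by test compound at 1µM.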

CKδ = CKδ (Homo sapiens, UniProt P48730); assay: in vitro IC50 against PP-sensitive WT kinases; assay type: biochemical; conditions: read-out: IC50 CKδ; mean ± SEM
Method in brief: as §1

Ptk6 = Ptk6 (Homo sapiens, UniProt Q13882); assay: in vitro IC50 against PP-sensitive WT kinases; assay type: biochemical; conditions: read-out: IC50 Ptk6; mean ± SEM
Chain of Ptk6 (Q13882 whole entry): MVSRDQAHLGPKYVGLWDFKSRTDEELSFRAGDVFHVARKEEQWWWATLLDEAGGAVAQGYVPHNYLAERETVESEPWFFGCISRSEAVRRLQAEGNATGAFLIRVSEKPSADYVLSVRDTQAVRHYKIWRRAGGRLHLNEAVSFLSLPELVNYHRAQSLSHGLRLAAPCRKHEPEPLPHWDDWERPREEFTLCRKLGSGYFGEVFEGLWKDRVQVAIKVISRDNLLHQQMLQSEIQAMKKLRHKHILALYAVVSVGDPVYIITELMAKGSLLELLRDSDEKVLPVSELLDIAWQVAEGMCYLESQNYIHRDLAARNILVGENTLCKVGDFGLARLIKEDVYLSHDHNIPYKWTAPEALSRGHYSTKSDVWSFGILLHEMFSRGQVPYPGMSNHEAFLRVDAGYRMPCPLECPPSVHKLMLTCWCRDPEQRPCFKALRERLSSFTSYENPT
Method in brief: as §1

CK1ε = CK1ε (Homo sapiens, UniProt P49674); assay: in vitro IC50 against PP-sensitive WT kinases; assay type: biochemical; conditions: read-out: IC50 CK1ε; mean ± SEM
Chain of CK1ε (P49674 whole entry): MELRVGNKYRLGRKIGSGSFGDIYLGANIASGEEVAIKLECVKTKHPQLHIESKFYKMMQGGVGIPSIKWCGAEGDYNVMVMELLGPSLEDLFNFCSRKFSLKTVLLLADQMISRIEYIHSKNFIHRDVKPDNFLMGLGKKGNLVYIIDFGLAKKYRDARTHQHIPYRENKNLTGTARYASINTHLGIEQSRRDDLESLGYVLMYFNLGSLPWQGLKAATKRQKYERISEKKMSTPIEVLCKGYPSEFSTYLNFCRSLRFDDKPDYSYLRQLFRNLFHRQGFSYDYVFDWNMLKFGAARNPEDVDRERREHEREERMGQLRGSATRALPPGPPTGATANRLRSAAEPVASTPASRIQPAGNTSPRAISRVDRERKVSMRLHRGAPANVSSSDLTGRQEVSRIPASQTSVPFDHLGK
Method in brief: as §1

Kif5b-Ret-AS2 = Kif5b-Ret-AS2 (Homo sapiens, UniProt P07949+P33176, V804A); assay: Ret auto-phosphorylation at Y905 in 3T3 mouse cells; assay type: cell-based
Chain of Kif5b-Ret-AS2 (P07949 713-1063 V804A limits assumed, one chain of several): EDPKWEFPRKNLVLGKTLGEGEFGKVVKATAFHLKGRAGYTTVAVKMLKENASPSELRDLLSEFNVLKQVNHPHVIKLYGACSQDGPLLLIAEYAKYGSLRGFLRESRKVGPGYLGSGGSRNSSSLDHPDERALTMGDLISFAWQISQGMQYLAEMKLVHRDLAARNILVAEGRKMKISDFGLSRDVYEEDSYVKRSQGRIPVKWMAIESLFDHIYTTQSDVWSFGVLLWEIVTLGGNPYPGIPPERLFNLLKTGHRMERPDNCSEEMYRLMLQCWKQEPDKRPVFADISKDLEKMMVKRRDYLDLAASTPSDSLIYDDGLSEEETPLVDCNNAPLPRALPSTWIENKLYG
Method in brief: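 Mouse 3T3 cells expressing Kif5b-Ret-AS2 or Kif5b-Ret-WT were exposed to test compound at 10µM, 3.3µM and 1.1µM. Read-out was Ret auto-phosphorylation at Y905.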

Src-AS2 (Ala gatekeeper) = Src-AS2 (Ala gatekeeper) (Gallus gallus, UniProt P00523, T338A); assay: in vitro kinase inhibition, seven-point dose-response; assay type: biochemical
Pkd1-AS1 = assay: Pkd auto-phosphorylation at S916 in transfected HEK-293T cells; assay type: cell-based; conditions: 625nM - 10µM
Method in brief: (§2)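 HEK-293T cells transiently transfected with Pkd1-WT or Pkd1-AS1. Cells treated with test compound across 625nM - 10µM, then assessed for Pkd auto-phosphorylation at S916.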

Pkd1 = Pkd1 (Homo sapiens, UniProt Q15139); assay: in vitro IC50 against PP-sensitive WT kinases; assay type: biochemical; conditions: read-out: IC50 Pkd1; mean ± SEM
Chain of Pkd1 (Q15139 whole entry): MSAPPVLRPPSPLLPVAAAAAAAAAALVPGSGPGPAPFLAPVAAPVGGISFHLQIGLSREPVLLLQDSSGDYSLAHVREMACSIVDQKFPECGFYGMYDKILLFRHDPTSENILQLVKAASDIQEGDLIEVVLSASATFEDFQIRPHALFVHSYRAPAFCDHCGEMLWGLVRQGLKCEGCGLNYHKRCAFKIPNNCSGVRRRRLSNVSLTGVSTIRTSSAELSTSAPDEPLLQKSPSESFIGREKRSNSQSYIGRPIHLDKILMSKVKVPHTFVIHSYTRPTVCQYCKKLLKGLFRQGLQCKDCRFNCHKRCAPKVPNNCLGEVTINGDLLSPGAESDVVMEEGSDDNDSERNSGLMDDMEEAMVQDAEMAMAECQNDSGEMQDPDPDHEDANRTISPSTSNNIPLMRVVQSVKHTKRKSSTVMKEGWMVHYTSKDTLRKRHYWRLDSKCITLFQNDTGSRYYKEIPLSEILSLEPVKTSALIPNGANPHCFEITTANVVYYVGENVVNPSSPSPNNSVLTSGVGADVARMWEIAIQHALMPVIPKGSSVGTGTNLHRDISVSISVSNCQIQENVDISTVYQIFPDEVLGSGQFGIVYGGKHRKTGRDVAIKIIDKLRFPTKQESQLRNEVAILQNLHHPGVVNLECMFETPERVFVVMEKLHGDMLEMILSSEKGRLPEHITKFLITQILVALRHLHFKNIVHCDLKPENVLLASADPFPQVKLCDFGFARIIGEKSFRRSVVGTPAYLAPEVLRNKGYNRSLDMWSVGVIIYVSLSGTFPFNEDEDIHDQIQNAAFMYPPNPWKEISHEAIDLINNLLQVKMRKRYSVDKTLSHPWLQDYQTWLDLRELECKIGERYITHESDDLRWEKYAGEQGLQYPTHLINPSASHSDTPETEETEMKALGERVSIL
Method in brief: as §1

Pkd2 = Pkd2 (Homo sapiens, UniProt Q9BZL6); assay: in vitro IC50 against PP-sensitive WT kinases; assay type: biochemical; conditions: read-out: IC50 Pkd2; mean ± SEM
Chain of Pkd2 (Q9BZL6 whole entry): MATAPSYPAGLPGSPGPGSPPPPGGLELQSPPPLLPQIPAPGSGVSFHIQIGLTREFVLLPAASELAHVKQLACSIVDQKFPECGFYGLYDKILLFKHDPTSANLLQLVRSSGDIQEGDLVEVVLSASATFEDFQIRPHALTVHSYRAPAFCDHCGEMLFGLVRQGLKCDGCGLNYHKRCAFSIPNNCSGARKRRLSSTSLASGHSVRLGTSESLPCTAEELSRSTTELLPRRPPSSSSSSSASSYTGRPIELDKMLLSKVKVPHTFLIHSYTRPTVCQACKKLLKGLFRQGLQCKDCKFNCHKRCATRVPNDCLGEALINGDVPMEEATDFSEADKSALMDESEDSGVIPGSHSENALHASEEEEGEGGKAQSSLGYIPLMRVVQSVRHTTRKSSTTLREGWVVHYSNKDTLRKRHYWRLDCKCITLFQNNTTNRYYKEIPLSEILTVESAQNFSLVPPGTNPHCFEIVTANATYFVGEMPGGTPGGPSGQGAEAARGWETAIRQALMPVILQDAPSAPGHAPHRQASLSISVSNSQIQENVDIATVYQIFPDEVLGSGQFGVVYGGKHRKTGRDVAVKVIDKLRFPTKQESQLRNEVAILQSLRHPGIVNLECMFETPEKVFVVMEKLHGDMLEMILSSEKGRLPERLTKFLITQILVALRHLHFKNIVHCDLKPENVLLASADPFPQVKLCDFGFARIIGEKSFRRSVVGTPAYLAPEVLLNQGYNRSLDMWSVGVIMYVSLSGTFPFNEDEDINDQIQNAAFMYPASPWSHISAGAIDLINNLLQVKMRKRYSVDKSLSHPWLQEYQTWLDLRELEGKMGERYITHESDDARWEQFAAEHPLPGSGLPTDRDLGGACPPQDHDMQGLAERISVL
Method in brief: as §1

Pkd1-AS2 = Pkd1-AS2 inhibition in cells; assay type: cell-based
v-Src-WT = assay: inhibition of tyrosine phosphorylation in stably transfected 3T3 cells; assay type: cell-based, mouse
Src-WT = Src-WT (Gallus gallus, UniProt P00523); assay: in vitro kinase inhibition, seven-point dose-response; assay type: biochemical
Pkd1-WT [4] = biological target: T1, Pkd1-WT; assay: Pkd auto-phosphorylation at S916 in transfected HEK-293T cells; assay type: cell-based; conditions: 625nM - 10µM
Method in brief: as §2

[5] = N12-butylamine derivative of the C7-iso-butyl staralog

T1 sequence (Q15139 whole entry): as the sequence (Q15139 whole entry) above

In the case of `CC(C)(C)n1nc(-c2cccc3ccccc23)c2c(N)ncnc21` [Star 1NA-PP1, 1NA-PP1], the “share of kinases inhibited by more than 80%” value (308 human kinases [1]) is listed as 4.5%, the “inhibition of Pkd1 WT kinase (in words)” value (Pkd1-WT [2]) is listed as “weakly inhibited at higher drug concentrations” and the “inhibition of Ret WT kinase (in words)” value (Kif5b-Ret-WT) is listed as “weakly inhibited at higher drug concentrations”. The “concentrations at which EphA4-WT activity is inhibited” value (EphA4-WT) was no less than 2.5 µM and the “inhibition of EphA4-AS1 allele” value (EphA4-AS1; at ≥2.5µM) was “greater than 90%”.

In the case of `CC(C)(C)n1nc(Cc2cccc3ccccc23)c2c(N)ncnc21` [Star 1NM-PP1, 1NM-PP1], the “share of kinases inhibited by more than 80%” value (308 human kinases [1]) is listed as 1.2%.

In the case of `CC(C)C[C@@H]1NC(=O)c2c1c1c3ccccc3[nH]c1c1[nH]c3ccccc3c21` [Star 1], the “concentration giving robust inhibition of v-Src-AS1 mediated phosphorylation” value (v-Src-AS1) is reported as “below 1 µM”, the “relative potency against v-Src-AS1 in cells (in words)” value (v-Src-AS1) is reported as “weakest” and the “activity/potency towards Src-AS1 (in words)” value (Src-AS1 (Gly gatekeeper)) is reported as “most potent”.

For `Cc1cccc(Cc2nn(C(C)(C)C)c3ncnc(N)c23)c1` [Star 3MB-PP1, 3MB-PP1], the “share of kinases inhibited by more than 80%” value (308 human kinases [1]) is given as 1.2%.

`CC(C)C[C@@H]1NC(=O)c2c1c1c3ccccc3n(CCCCN)c1c1[nH]c3ccccc3c21` [Star 12] gave an IC50 (Ack) of 1.3 µM, an IC50 (Ret) greater than 5 µM and an IC50 (EphA1) greater than 5 µM. For the same compound, the “highest inhibition of any single kinase in the panel” value (308 human kinases [3]) was no more than 80%, the IC50 (CKδ) was greater than 5 µM and the IC50 (Ptk6) was greater than 5 µM. For the same compound, the “concentration giving robust inhibition of v-Src-AS1 mediated phosphorylation” value (v-Src-AS1) was “below 1 µM”, the “relative potency against v-Src-AS1 in cells (in words)” value (v-Src-AS1) was “most potent inhibitor” and the IC50 (CK1ε) was greater than 5 µM. For the same compound, the “inhibition of Ret-AS2 autophosphorylation (in words)” value (Kif5b-Ret-AS2) was “capable of inhibiting”, the “improvement in potency toward Src-AS2” value (Src-AS2 (Ala gatekeeper); [5]) was “~ ten-fold” and the “activity towards Pkd1-AS1 (in words)” value (Pkd1-AS1) was “potent Pkd-AS1 inhibitors”. The IC50 (Pkd1) was 3.3 µM, the IC50 (Pkd2) was greater than 5 µM and the “activity towards EphA4-AS1 (in words)” value (EphA4-AS1) was “exhibited activity”. The “improvement in potency toward Src-AS1” value (Src-AS1 (Gly gatekeeper); [5]) was “~ ten-fold”, the “activity towards Pkd1-AS2 (in words)” value (Pkd1-AS2) was “did not show activity” and the “effect on v-Src-WT-mediated phosphorylation (in words)” value (v-Src-WT) was “little effect”. For the same compound, the IC50 (Src-WT; read-out: IC50 toward Src-WT) was greater than 5 µM and the “effect on Pkd1-WT activity (in words)” value (Pkd1-WT [4]) was “do not affect Pkd1-WT activity”.

For `COC(=O)[C@@]1(O)C[C@H]2O[C@]1(C)n1c3ccccc3c3c4c(c5c6ccccc6n2c5c31)C(=O)NC4` [Star K252a, K252a], the “share of all protein kinases targeted (same metric, more than 80% inhibition)” value (308 human kinases [1]) is listed as 49%.

With `O=C1NCc2c1c1c3ccccc3[nH]c1c1[nH]c3ccccc3c21` [Star K252c, K252c, reference compound] the “activity towards Src-AS2 (in words)” value (Src-AS2 (Ala gatekeeper)) was “complete loss of activity”, the “activity/potency towards Src-AS1 (in words)” value (Src-AS1 (Gly gatekeeper)) was “complete loss of activity” and the “activity towards Src-WT (in words)” value (Src-WT) was “complete loss of activity”.

In the case of `CN[C@@H]1C[C@H]2O[C@@](C)([C@@H]1OC)n1c3ccccc3c3c4c(c5c6ccccc6n2c5c31)C(=O)NC4` [staurosporine], the “share of all protein kinases targeted (same metric, more than 80% inhibition)” value (308 human kinases [1]) is listed as 72% and the “share of protein kinases potently targeted” value (308 human kinases [1]) is listed as ~ 80%.
